For 17 compounds, IC50, Ratio IC50 and inhibition results are on record in ChEMBL document CHEMBL4350993, “Dipropargyl substituted diphenylpyrimidines as dual inhibitors of monoamine oxidase and acetylcholinesterase” (Eur J Med Chem, 2019).

Experiment [1] deals with T1, Amine oxidase [flavin-containing] B (Homo sapiens, UniProt P27338).
T1 sequence (P27338 whole entry): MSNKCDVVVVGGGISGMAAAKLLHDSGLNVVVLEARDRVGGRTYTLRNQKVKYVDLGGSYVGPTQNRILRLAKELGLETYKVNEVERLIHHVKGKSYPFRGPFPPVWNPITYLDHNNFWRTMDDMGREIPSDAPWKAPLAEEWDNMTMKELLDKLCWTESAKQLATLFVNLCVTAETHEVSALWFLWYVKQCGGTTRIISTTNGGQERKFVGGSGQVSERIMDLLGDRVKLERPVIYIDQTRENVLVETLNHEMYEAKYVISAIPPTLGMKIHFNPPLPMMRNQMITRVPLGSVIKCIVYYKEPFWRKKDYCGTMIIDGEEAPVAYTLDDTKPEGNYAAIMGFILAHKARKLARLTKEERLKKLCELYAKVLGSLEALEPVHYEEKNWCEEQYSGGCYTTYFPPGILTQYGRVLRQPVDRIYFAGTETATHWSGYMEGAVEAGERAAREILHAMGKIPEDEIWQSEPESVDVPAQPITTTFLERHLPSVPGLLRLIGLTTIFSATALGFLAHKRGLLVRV
Description: Inhibition of human recombinant microsomal MAO-B expressed in baculovirus infected BTI-TN-5B1-4 cells assessed as reduction in production of H202 using p-tyramine as substrate incubated for 30 mins followed by substrate addition by horse radish peroxidase/Amplex red reagent based fluorescence assay. Type of experiment: cell-based.

The species named for another experiment is Homo sapiens. In words: Selectivity index, ratio of IC50 for human recombinant microsomal MAO- A expressed in baculovirus infected BTI-TN-5B1- 4 cells using p-tyramine as substrate to IC50 for human recombinant microsomal MAO- B expressed in baculovirus infected BTI-TN-5B1- 4 cells using p-tyramine as substrate by horse radish peroxidase/Amplex red reagent based fluorescence assay. In outline: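 Recombinant hMAO-A (1.1 µg) or hMAO-B (7.5 µg) preincubated with inhibitor over a concentration range for 30 min at 37 °C in 0.05 M sodium phosphate, pH 7.4. Reaction started with 1 mM p-tyramine, 200 µM Amplex Red and 1 U/mL HRP (final concentrations). H₂O₂ was read by fluorescence (ex 545/em 590 nm) after 30 min dark incubation. Background without enzyme was subtracted; vehicle served as control.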

In another experiment the target is Acetylcholinesterase (Electrophorus electricus, UniProt O42275). In words: Inhibition of electric eel AChE assessed as reduction in production of H202 using acetylcholine as substrate incubated for 15 mins followed by substrate addition by horse radish peroxidase/Amplex red reagent based fluorescence assay.
Acetylcholinesterase, sequence (O42275 whole entry): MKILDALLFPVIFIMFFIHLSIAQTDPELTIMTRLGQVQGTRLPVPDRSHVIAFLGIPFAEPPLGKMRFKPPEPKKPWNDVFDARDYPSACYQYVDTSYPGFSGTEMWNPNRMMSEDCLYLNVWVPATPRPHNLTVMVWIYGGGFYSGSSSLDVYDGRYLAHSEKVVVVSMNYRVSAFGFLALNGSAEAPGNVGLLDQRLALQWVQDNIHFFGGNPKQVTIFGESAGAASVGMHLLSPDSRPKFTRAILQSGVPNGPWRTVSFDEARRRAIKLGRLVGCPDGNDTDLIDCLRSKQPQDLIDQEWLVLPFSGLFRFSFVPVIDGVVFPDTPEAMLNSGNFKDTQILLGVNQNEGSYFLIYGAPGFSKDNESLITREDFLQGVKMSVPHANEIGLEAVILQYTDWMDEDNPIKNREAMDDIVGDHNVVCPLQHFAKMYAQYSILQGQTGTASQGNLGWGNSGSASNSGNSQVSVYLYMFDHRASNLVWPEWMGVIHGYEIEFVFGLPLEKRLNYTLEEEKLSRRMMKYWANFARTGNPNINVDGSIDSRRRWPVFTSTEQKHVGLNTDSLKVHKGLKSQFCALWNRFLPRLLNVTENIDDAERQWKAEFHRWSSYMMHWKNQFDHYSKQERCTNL
In experiment [2] the target is T2, Amine oxidase [flavin-containing] A (Homo sapiens, UniProt P21397).
T2 sequence (P21397 whole entry): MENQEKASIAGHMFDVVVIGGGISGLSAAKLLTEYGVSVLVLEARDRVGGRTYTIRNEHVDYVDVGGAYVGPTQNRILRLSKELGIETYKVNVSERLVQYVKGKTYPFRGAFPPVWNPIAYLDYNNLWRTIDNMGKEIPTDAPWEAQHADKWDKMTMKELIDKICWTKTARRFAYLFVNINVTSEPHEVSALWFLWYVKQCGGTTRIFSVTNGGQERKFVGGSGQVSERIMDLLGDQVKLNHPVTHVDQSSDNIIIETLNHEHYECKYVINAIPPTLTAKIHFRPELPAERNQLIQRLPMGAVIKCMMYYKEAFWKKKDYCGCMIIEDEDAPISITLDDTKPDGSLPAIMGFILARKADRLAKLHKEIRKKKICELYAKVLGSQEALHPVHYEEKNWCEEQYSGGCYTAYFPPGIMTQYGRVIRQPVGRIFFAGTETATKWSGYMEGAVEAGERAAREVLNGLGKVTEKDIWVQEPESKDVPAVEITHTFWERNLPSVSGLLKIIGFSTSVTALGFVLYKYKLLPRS
Description: Inhibition of human recombinant microsomal MAO-A expressed in baculovirus infected BTI-TN-5B1-4 cells assessed as reduction in production of H202 using p-tyramine as substrate incubated for 30 mins followed by substrate addition by horse radish peroxidase/Amplex red reagent based fluorescence assay. In kind it is cell-based.

The target of experiment [3] is T2, Amine oxidase [flavin-containing] A. In words: Inhibition of human recombinant microsomal MAO- A expressed in baculovirus infected BTI-TN-5B1- 4 cells assessed as reduction in production of H202 at 50 uM using p-tyramine as substrate incubated for 30 mins followed by substrate addition by horse radish peroxidase/Amplex red reagent based fluorescence assay. The settings on record: 0.5 h. In outline:
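Recombinant hMAO-A (1.1 µg protein) preincubated 30 min at 37 °C with test compound in 0.05 M sodium phosphate, pH 7.4. Reaction started with (final) 200 µM Amplex Red, 1 U/mL HRP and 1 mM p-tyramine. After 30 min in the dark, H2O2 read by fluorescence (ex 545/em 590 nm) at 37 °C. Background without enzyme subtracted; vehicle control.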

Usually IC50 stands for the concentration that gives 50% inhibition. `C#CCOc1ccc(-c2cc(-c3ccc(OCC#C)cc3)nc(C)n2)cc1`: the IC50 in experiment [1] was found to be 7.83 µM; on Acetylcholinesterase, 1.76 µM; in experiment [2] (read-out: IC50) it was 34.1 µM. Also, the Ratio IC50 in the experiment filed under Homo sapiens amounted to 4.4.

On to `C#CCOc1ccc(-c2cc(-c3ccc(OCC#C)c(OC)c3)nc(-c3ccccc3)n2)cc1`, for which the IC50 in experiment [1] was determined as 15.7 µM; on Acetylcholinesterase, 6.99 µM; in experiment [2] (read-out: IC50), 24.9 µM. The Ratio IC50 in the experiment filed under Homo sapiens amounted to 1.6.

One may read the inhibition as how much of the control response was suppressed. Take `C#CCOc1ccccc1-c1cc(-c2ccccc2OCC#C)nc(N)n1`: the concentration for half-maximal inhibition (IC50) in experiment [1] is 11.1 µM; at Acetylcholinesterase it was 5.19 µM; in experiment [2] (bti-tn-5b1-4) it was “Not Active”. The Ratio IC50 in the experiment listed under Homo sapiens is above 5. For the same compound, in experiment [3], the inhibition at 50 µM is below 50%.

Turning to `C#CCOc1ccc(-c2cc(-c3ccc(OCC#C)c(OCC)c3)nc(N)n2)cc1`, the IC50 in experiment [1] was 14 µM; at Acetylcholinesterase it was 7.05 µM; in experiment [2] (bti-tn-5b1-4), “Not Active”. For the same compound, the Ratio IC50 in the experiment filed under Homo sapiens was above 4. In experiment [3], the inhibition at 50 µM was below 50%.

Turning to `C#CCOc1ccc(-c2cc(-c3ccc(OCC#C)c(OC)c3)nc(N)n2)cc1`, the IC50 in experiment [1] was 20 µM; at Acetylcholinesterase it was 4.58 µM; in experiment [2] (bti-tn-5b1-4), “Not Active”. Further, in the experiment listed under Homo sapiens, the Ratio IC50 is above 3. Also, the inhibition at 50 µM in experiment [3] is below 50%.

`C#CCOc1ccc(-c2cc(-c3ccc(OCC#C)c(OCC)c3)nc(-c3ccccc3)n2)cc1`: the half-maximal inhibitory concentration (IC50) is 29 µM in experiment [1], 6.94 µM at Acetylcholinesterase and “Not Active” in experiment [2] (bti-tn-5b1-4). In the experiment filed under Homo sapiens, the Ratio IC50 was above 2. The inhibition at 50 µM in experiment [3] is below 50%.

Consider `C#CCOc1cccc(-c2cc(-c3cccc(OCC#C)c3)nc(N)n2)c1`, for which the half-maximal inhibitory concentration (IC50) in experiment [1] was 22.1 µM; at Acetylcholinesterase it was 6.99 µM; in experiment [2] (bti-tn-5b1-4), “Not Active”. In addition, the Ratio IC50 in the experiment filed under Homo sapiens is above 3. In addition, the inhibition at 50 µM in experiment [3] was below 50%.

Turning to `C#CCOc1ccc(-c2cc(-c3ccc(OCC#C)c(OC)c3)nc(C)n2)cc1`, the concentration for half-maximal inhibition (IC50) in experiment [1] was 21.1 µM; on Acetylcholinesterase, 5.92 µM; in experiment [2] (read-out: IC50), 25 µM. In the experiment filed under Homo sapiens, the Ratio IC50 came out at 1.2.

On to `C#CCOc1ccc(-c2cc(-c3cccc(OCC#C)c3)nc(C)n2)cc1`, for which the IC50 in experiment [1] was determined as 8.09 µM; at Acetylcholinesterase, 5.88 µM; in experiment [2] (read-out: IC50), 21.1 µM. Also, the Ratio IC50 in the experiment filed under Homo sapiens worked out at 2.6.

Consider `C#CCOc1cccc(-c2cc(-c3cccc(OCC#C)c3)nc(-c3ccccc3)n2)c1`, for which the 50% inhibitory concentration (IC50) in experiment [1] was 23.4 µM; at Acetylcholinesterase, 6.73 µM; in experiment [2] (bti-tn-5b1-4), “Not Active”. Moreover, the Ratio IC50 in the experiment listed under Homo sapiens is above 3. For the same compound, the inhibition at 50 µM in experiment [3] was below 50%.

For `C#CCOc1ccc(-c2cc(-c3ccccc3OCC#C)nc(-c3ccccc3)n2)cc1`, the IC50 stood at 14.4 µM in experiment [1], 7.25 µM at Acetylcholinesterase and 22 µM in experiment [2] (read-out: IC50). Further, the Ratio IC50 in the experiment filed under Homo sapiens came to 1.5.

For `C#CCOc1ccccc1-c1cc(-c2ccccc2OCC#C)nc(-c2ccccc2)n1`, the IC50 was 13.8 µM in experiment [1], 8.12 µM at Acetylcholinesterase and “Not Active” in experiment [2] (bti-tn-5b1-4). For the same compound, the Ratio IC50 in the experiment filed under Homo sapiens is above 4. Besides, in experiment [3], the inhibition at 50 µM was below 50%.

Regarding `C#CCOc1ccc(-c2cc(-c3ccc(OCC#C)c(OCC)c3)nc(C)n2)cc1`, the half-maximal inhibitory concentration (IC50) in experiment [1] is 11 µM; on Acetylcholinesterase it was 6.38 µM; in experiment [2] (bti-tn-5b1-4) it was “Not Active”. Besides, in the experiment listed under Homo sapiens, the Ratio IC50 is above 5. Also, in experiment [3], the inhibition at 50 µM was below 50%.

With `C#CCOc1ccc(-c2cc(-c3ccccc3OCC#C)nc(N)n2)cc1`, the IC50 in experiment [1] was 22.1 µM; on Acetylcholinesterase, 1.81 µM; in experiment [2] (read-out: IC50), 28.6 µM. For the same compound, the Ratio IC50 in the experiment listed under Homo sapiens was determined as 1.3.

With `C#CCOc1ccc(-c2cc(-c3cccc(OCC#C)c3)nc(-c3ccccc3)n2)cc1`, the figures for the IC50 (in experiment [1]; at Acetylcholinesterase; in experiment [2] (read-out: IC50)) were 17.7 µM, 4.39 µM and 25.8 µM, respectively. Further, in the experiment listed under Homo sapiens, the Ratio IC50 stood at 1.5.

Regarding `C#CCOc1ccc(-c2cc(-c3ccccc3OCC#C)nc(C)n2)cc1`, the IC50 in experiment [1] is 18.1 µM; at Acetylcholinesterase, 2.56 µM; in experiment [2] (read-out: IC50) it was 23.2 µM. The Ratio IC50 in the experiment filed under Homo sapiens was found to be 1.3.

For `C#CCOc1ccc(-c2cc(-c3ccc(OCC#C)cc3)nc(-c3ccccc3)n2)cc1`, the values for the IC50 (in experiment [1]; at Acetylcholinesterase; in experiment [2] (read-out: IC50)) were 12.3 µM, 7.53 µM and 25.6 µM, respectively. Further, the Ratio IC50 in the experiment listed under Homo sapiens amounted to 2.1.
